Measurements: ChEMBL document CHEMBL1154461, “6-Substituted 2-oxo-2H-1-benzopyran-3-carboxylic acid derivatives in a new approach of the treatment of cancer cell invasion and metastasis” (2008)

Tests used:
HT-1080 [1] = test: Antiinvasive activity in human HT1080 cells assessed as number of cells migrated at 0.1 uM after 24 hrs by Boyden chamber invasion assay; format: functional; settings: in the assay text read “after 48 hrs” for “after 24 hrs”
How it was run: (§1)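 HT 1080 cells, harvested at 70–80% confluence, were seeded at 6×10⁴ cells per filter in serum-free DMEM with BSA. Transwell filters were coated with human placental type IV collagen. Chambers were incubated 48 h at 37 °C, with media renewed at 24 h. Lower-surface cells were fixed, Giemsa-stained and counted by light microscopy. Results are % of untreated control migration, mean ± s.d., n=3.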

HT-1080 [2] = test: Antiinvasive activity in human HT1080 cells assessed as number of cells migrated at 1 uM after 48 hrs by Boyden chamber invasion assay
HT-1080 [3] = test: Antiinvasive activity in human HT1080 cells assessed as number of cells migrated at 10 uM after 24 hrs by Boyden chamber invasion assay; format: functional; settings: in the assay text read “after 48 hrs” for “after 24 hrs”; how it was run: as §1
HT-1080 [4] = test: Antiinvasive activity in human HT1080 cells assessed as number of cells migrated at 10 uM after 48 hrs by Boyden chamber invasion assay
HT-1080 [5] = test: Antiinvasive activity in human HT1080 cells assessed as number of cells migrated at 0.1 uM after 48 hrs by Boyden chamber invasion assay

SMILES	Activity (HT-1080 [1])	Cells migrated (HT-1080 [2])	Activity (HT-1080 [3])	Activity (HT-1080 [4])	Activity (HT-1080 [5])
O=C(Oc1cccc(Cl)c1)c1cc2ccccc2oc1=O	52.4%	45.5%	35.65%		
CC(=O)OCc1ccc2oc(=O)c(C(=O)Oc3cccc(Cl)c3)cc2c1	95.2%	49.11%	6.17%		
O=C(Oc1cccc(Cl)c1)c1cc2cc(CCl)ccc2oc1=O	98.35%	79.76%	67%		
Cc1ccc2oc(=O)c(C(=O)Oc3cccc(Cl)c3)cc2c1	81.5%	52.49%	27.62%		
CC(=O)NCc1ccc2oc(=O)c(C(=O)Oc3ccccc3)cc2c1		63.45%			
CC(=O)OCc1ccc2oc(=O)c(C(=O)N(C)c3ccccc3Cl)cc2c1		62.78%			
CC(=O)OCc1ccc2oc(=O)c(C(=O)N(C)c3cccc(Cl)c3)cc2c1		82.56%			
CCC(=O)OCc1ccc2oc(=O)c(C(=O)Oc3cccc(Br)c3)cc2c1	84.36%	40.23%	21.32%		
CCCC(=O)OCc1ccc2oc(=O)c(C(=O)Oc3cccc(Br)c3)cc2c1	88.55%	50.47%		24.67%	
CC(=O)OCc1ccc2oc(=O)c(C(=O)Sc3cccc(Cl)c3)cc2c1	76.54%	65.84%	61.86%		
CC(=O)OCc1ccc2oc(=O)c(C(=O)Sc3cccc(Br)c3)cc2c1	79.58%	70.86%	67.84%		
CC(=O)OCc1ccc2oc(=O)c(C(=O)Nc3cccc(Cl)c3)cc2c1	79.55%	66.85%	42.75%		
O=C1NC(=O)C(c2ccc(-c3ccccc3)cc2)(N2CCN(c3ccc([N+](=O)[O-])cc3)CC2)C(=O)N1		41.6%			
Cl.NCc1ccc2oc(=O)c(C(=O)Oc3cccc(F)c3)cc2c1		45.25%			
CC(C)(C)C(=O)OCc1ccc2oc(=O)c(C(=O)Oc3cccc(Br)c3)cc2c1		48.21%	23.64%		65.24%
O=C(Oc1ccccc1)c1cc2cc([N+](=O)[O-])ccc2oc1=O		76.68%			
O=C(Oc1cccc(F)c1)c1cc2cc([N+](=O)[O-])ccc2oc1=O		53.56%			
O=C(Oc1cccc(Cl)c1)c1cc2cc([N+](=O)[O-])ccc2oc1=O		65.78%			

SMILES	Activity (HT-1080 [1])	Cells migrated (HT-1080 [2])	Activity (HT-1080 [3])	Activity (HT-1080 [4])	Activity (HT-1080 [5])
CC(=O)NCc1ccc2oc(=O)c(C(=O)Oc3cccc(Br)c3)cc2c1	34.38%	36.94%	27.14%		
CC(=O)NCc1ccc2oc(=O)c(C(=O)Oc3cccc(I)c3)cc2c1		23.47%			
CC(=O)NCc1ccc2oc(=O)c(C(=O)Oc3cccc(Cl)c3)cc2c1		36.58%			
CC(=O)OCc1ccc2oc(=O)c(C(=O)Oc3cccc(Br)c3)cc2c1	39.47%	21.81%	11.77%		
CC(C)CC(C(=O)N(C)C(Cc1ccccc1)C(=O)O)C(CSc1ccccc1)C(=O)NO (configuration not stated)		38.45%			
CCCCC(=O)OCc1ccc2oc(=O)c(C(=O)Oc3cccc(Br)c3)cc2c1	92.36%	63.25%	32.26%		
CCCCCCC(=O)OCc1ccc2oc(=O)c(C(=O)Oc3cccc(Br)c3)cc2c1	89.36%	55.56%	35.96%		
Cl.NCc1ccc2oc(=O)c(C(=O)Oc3cccc(Br)c3)cc2c1	88.26%	79.25%	63.58%		
O=C(Oc1cccc(Br)c1)c1cc2cc([N+](=O)[O-])ccc2oc1=O		35.22%			
Cl.NCc1ccc2oc(=O)c(C(=O)Oc3ccccc3)cc2c1		85.53%			
CC(=O)NCc1ccc2oc(=O)c(C(=O)Oc3cccc(F)c3)cc2c1		65.58%			
CC(=O)OCc1ccc2oc(=O)c(C(=O)N(C)c3ccc(Cl)cc3)cc2c1		98.56%			
Cl.NCc1ccc2oc(=O)c(C(=O)Oc3cccc(Cl)c3)cc2c1		86.56%			
Cl.NCc1ccc2oc(=O)c(C(=O)Oc3cccc(I)c3)cc2c1		25.34%			
CC(=O)OCc1ccc2oc(=O)c(C(=O)Sc3ccccc3)cc2c1	89.45%	83.45%	73.84%		
O=C(Oc1cccc(I)c1)c1cc2cc([N+](=O)[O-])ccc2oc1=O		63.58%			
CC(C)C(=O)OCc1ccc2oc(=O)c(C(=O)Oc3cccc(Br)c3)cc2c1	54.36%	37.8%	21.07%		
CCCCCC(=O)OCc1ccc2oc(=O)c(C(=O)Oc3cccc(Br)c3)cc2c1	94.25%	59.32%	33.94%		
